# FXIa inh 1536: inhibitors of human coagulation factor XIa. inhibition, % at 5 µM. purified FXIa, Boc-Glu-Ala-Arg-AMC fluorogenic substrate. P03951. actives 0.14% (n = 220,000);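 active = inhibition of at least 40%; inactive = inhibition below 40%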;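 also: fluorescence of freed AMC excited at 355 nm; 0% = enzyme without compound and 100% = no enzyme blank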
# FXIIa inh: inhibitors of human coagulation factor XIIa; actives 0.3% (n = 220,000); P00748; inhibition, % at 5 µM; purified FXIIa, Boc-QGR-AMC fluorogenic substrate, 2 h; in the data active = inhibition above about 40%;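 also: 0% = enzyme with no compound and 100% = blank without enzyme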
# Calpain2 inh: calpain II (pig) inhibition. actives 0.37% (n = 220,000). inhibition, % at 16 µM. purified calpain II, fluorogenic peptide substrate, 30 min. AID 1236;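 active = inhibition above about 50%, limit read from the data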
# KLK5 inh: blocks human kallikrein 5 protease activity | Q9Y337 | recombinant hK5, fluorogenic AMC substrate cleavage | inhibition, % at 5 µM | actives 0.59% (n = 210,000) | AID 873;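 active = inhibition of 40% or more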;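 also: 0% = enzyme controls without compound and 100% = no-enzyme blanks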
# thrombin 1536: inhibitors of human thrombin. actives 0.26% (n = 220,000). inhibition, % at 5 µM. alpha-thrombin, Boc-VPR-AMC fluorogenic substrate cleavage;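 active = inhibition at or above 40%; inactive = inhibition below 40%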;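 also: 0% = enzyme with no compound and 100% = wells without enzyme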
#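 Material: Human alpha-thrombin protein | Buffer or medium: pH 7.5 Tris-saline with Tween 20 | Reagent: Boc-VPR-AMC substrate, 15 µM final | Schedule: Reaction at ambient temperature | Detection: AMC fluorescence at 355 nm excitation and 460 nm emission | Evaluation: Percent inhibition scaled between no-compound controls and no-enzyme blanks | Controls: no-compound enzyme wells and no-enzyme blanks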
# Active calls of the source: *; . = not tested or not shown. Sampled rows, rich in hits. Any-hit rate of the full collection: about 1.4%.
SMILES,FXIa inh 1536,FXIIa inh,Calpain2 inh,KLK5 inh,thrombin 1536
O=C1CCC(=O)N1c1nc2n(n1)C(c1ccccc1)C=C(c1ccc(Br)cc1)N2 (centres undefined),-5.9,14.8,-335.5,-16.1,11.3
CCc1ccc(C(=O)COC(=O)c2cccc(N3C(=O)c4c(C)nc5ccccc5c4C3=O)c2)cc1,0.3,17.3,-18.3,51.5*,8.9
O=[N+]([O-])c1cc(C(F)(F)F)ccc1NCCNC(=S)Nc1ccc(Cl)cc1,-3.7,27.3,51.7*,5.0,-0.8
O=C(NNC(=O)c1ccc2ncccc2c1)c1ccc(Cl)cc1,13.0,16.7,8.4,22.4,6.8
CC(=O)N1CCN(S(=O)(=O)c2ccc(Cl)cc2F)CC1,9.0,7.6,-27.2,-4.3,-4.7
O=C(Nc1cc(=O)[nH]c2ncnn12)c1ccccc1F,0.5,-0.4,2.0,-2.0,-6.4
CCCCc1c(C)nc2ccc(Br)cc2c1SCCC#N,10.2,6.7,-27.1,47.3*,98.8*
Cc1ccc(NC(=O)CCn2cccc2)cc1C,14.1,43.0*,4.2,31.5,31.6
Clc1ccc2oc(-c3ccccc3)cc(=NCCCN3CCOCC3)c2c1,9.6,17.3,-1.2,33.5,51.9*
CCOC(=O)c1ccc(COC(=O)CNS(=O)(=O)c2ccccc2)cc1,3.5,14.2,3.0,19.1,4.8
Cc1c(N=C2N=C(NC(=O)c3ccc(F)cc3)c3ccccc32)c(=O)n(-c2ccccc2)n1C,-1.1,-1.0,-92.6,-15.7,3.6
Cc1cc(C)c(NC(=S)NC(=O)c2ccc(-c3ccccc3)cc2)c(C)c1,14.3,33.9,45.2,56.6*,9.1
Cc1cccc(Oc2ccc(Cl)cc2N)c1,3.1,7.7,50.3*,0.4,1.5
CC(NC(=O)c1ccc(C23CC4CC(CC(C4)C2)C3)cc1)C(=O)O (centres undefined),0.2,11.2,-48.4,0.9,-326.7
Cn1c(=O)n(C)c2cc([N+](=O)[O-])c(N3CCN(CCO)CC3)cc21,0.2,8.9,66.4*,1.8,0.8
COc1ccc(S(=O)(=O)NC(C)C(=O)Nc2ccccc2F)cc1 (centres undefined),-1.3,-0.8,-10.6,-25.1,-3.0
CC(=O)c1ccc2c(c1)N(C)c1ccccc1S2,15.6,20.6,40.8,40.9*,17.2
COc1cc(/C=C/C(=O)O)cc(S(=O)(=O)Nc2cccc(SC)c2)c1OC,-3.6,10.8,-4.9,-12.2,-5.3
COc1ccc(N2C(=O)CSC2c2cccc(OC)c2OC)cc1 (centres undefined),8.2,16.8,26.2,39.1,42.3*
Cc1ccnc(NC(=O)CCCOc2ccc(Cl)cc2C)c1,34.7,26.8,46.1,41.3*,6.0
CC(NC(=O)c1ccco1)C(=O)OC(C)C(=O)NCc1ccccc1 (centres undefined),33.2,23.6,12.8,41.5*,-0.2
COC(=O)c1nc(NC(C)=O)n[nH]1,0.0,48.0*,4.1,4.8,24.7
COCCOC(=O)C(C#N)c1nc2ccccc2nc1N1CCN(Cc2ccccc2)CC1 (centres undefined),1.9,9.3,-52.7,4.3,-3.8
CCOc1ccc(S(=O)(=O)N2CCCCC2)c2ccccc12,1.3,24.1,5.1,-10.1,2.4
Cc1cc(NC(=O)CSc2ncnc3sc(C)c(C)c23)no1,-2.8,3.2,-27.6,-2.0,-4.5
SMILES,FXIa inh 1536,FXIIa inh,Calpain2 inh,KLK5 inh,thrombin 1536
CCOC(=O)c1[nH]c2ccc(OC)cc2c1NC(=S)N1CCN(c2ccccc2OC)CC1,1.8,5.1,-29.0,-0.1,-5.6
CCCCCC(=O)Nc1cccc(C2=NOC3(C2)C[C@@H](C(N)=O)N(C(=O)c2cc([N+](=O)[O-])cc([N+](=O)[O-])c2C)C3)c1 (some centres undefined),40.5*,24.5,-11.0,13.6,14.4
CC(=O)Nc1nonc1NC(=O)CSc1ccccn1,10.6,69.9*,-23.0,3.5,0.4
COc1nc(Nc2cccc([N+](=O)[O-])c2)nc(OC)n1,1.3,-3.5,-16.4,-3.0,-9.2
O=C(Nc1ccc(Cl)cc1)NC1CCCC1Cc1ccco1 (centres undefined),1.5,14.4,39.9,-5.7,-2.0
COCCn1c(CN2CCN(C)CC2)nc2c1c(=O)n(C)c(=O)n2C,-1.9,6.8,85.1*,11.3,1.8
COc1cccc(N2CCN(C3CC(=O)N(c4ccc(C)c(Cl)c4)C3=O)CC2)c1 (centres undefined),-0.5,0.7,7.5,3.2,-2.8
N#CC1=C(N)C(C#N)(C#N)[C@H](c2ccoc2)[C@H]2CN(Cc3ccccc3)CC=C12,7.2,28.8,-203.7,112.0*,19.6
CCN(CC)C(=O)c1ccc(NS(=O)(=O)c2ccc(/C=C/C(=O)O)cc2)cc1,28.8,23.4,24.4,44.1*,.
CC(C)N1C(=O)CCN(C=O)c2ccccc21,-1.2,10.8,-21.9,1.3,-4.3

# Screens (PubChem BioAssay)
